# Bioassay records (PubChem)
# Lipid droplet = inhibitors of hepatocyte lipid droplet formation, primary screen, imaging, high-throughput imaging, BODIPY stain; AML12 mouse hepatocytes, oleate lipid droplets; AID 1656, 2009; inhibition, % at 6.5 µM; hit rate 0.4% among 240,000;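 active = lipid droplet intensity inhibited by at least 50%, with more than 500 cells counted; inconclusive = wells with under 300 cells, treated as cytotoxic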
#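 Test system: AML12 hepatocytes (mouse); reagent: oleate loading, 100 µM; dosing: one dose, 6.5 µM compound; incubation: overnight exposure; signal: fluorescence imaging, 20x objective, two fields per well; read-out basis: % inhibition of corrected integrated BODIPY droplet signal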
# HSP90 inh = HSP90 inhibitors, primary screen, cell lysate, luminescence | Heat shock protein HSP 90 (rabbit reticulocyte lysate; luciferase refolding) | Rabbit reticulocyte lysate, luciferase refolding luminescence, 3 h | inhibition, % at 5.6 µM | hit rate 0.91% among 290,000 | AID 1789, 2009;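 active = inhibition above the screen-wide mean plus 3 SD, computed separately per campaign, cut at about 16% in these data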;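 note: inhibitors lower the luminescence because luciferase stays unfolded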
# HSF1 inh = HSF1 inhibitors in luciferase reporter cells, primary screen, cell-based, NIH3T3, luminescence; activity change, negative = inhibition, % at 7.5 µM (by protocol); NIH3T3-HGL HSE-luciferase, MG132-induced, luminescence 8 h; stronger effect = lower value; hit rate 0.77% among 300,000; AID 2098, 2009;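 active = more than half of replicate wells show activity change below -50%, luminescence cut by over half; inconclusive = some wells, but at most half, below -50%; inactive = no replicate well below -50%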;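 note: luciferase reports HSF-1 transcriptional activity via heat shock element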
# HSF-1 act = HSF-1 activators, primary screen, NIH3T3-HGL cells, MG132 stress, luminescence, single point. NIH3T3-HGL HSF-1 luciferase reporter, 8 h; 100% = twice DMSO control signal. activation, % at 9 µM. hit rate 1.7% among 300,000. AID 504408, 2011;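 active = mean replicate activation of at least 50% with a set share of replicates each reaching 50%; inconclusive = only one of those two conditions met; inactive = mean below 50% and too few replicates reaching it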
# HCV NS3 hel inh = inhibitors of HCV NS3 helicase, primary screen, biochemical, Cy5 molecular beacon fluorescence; Hepatitis C virus NS3 helicase; NS3 helicase DNA unwinding; inhibition, % at 10.9 µM; hit rate 0.56% among 290,000; AID 1800, 2009;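 active = inhibition above the mean of all tested compounds plus 3 SD, set per campaign, cut at about 35% in these data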
#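 System: NS3 helicase fragment of HCV / Schedule: 1 h at 25 °C / Control set: DMSO alone as 0% and 110 µM thioflavine S as 100% / Reagent: Cy5/quencher beacon DNA duplex and ATP to start / Technique: Cy5 fluorescence / Replication: singlicate / Evaluation: % inhibition of end-to-start signal ratio versus controls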
# Hits are given with their value; . = inactive; ? = inconclusive; / = no result given. Rows were chosen to be rich in hits. Some 3.8% of all compounds tested hit in one or more screens of this group.
SMILES,Lipid droplet,HSP90 inh,HSF1 inh,HSF-1 act,HCV NS3 hel inh
Cc1cc(C)c(S(=O)(=O)N/N=C/c2ccc3c(c2)OCO3)c(C)c1,.,.,-55,.,.
O=C(Cc1cn(-c2ccccc2)nc1-c1ccccc1)N1CCCCC1,.,.,.,.,.
CCc1ccc2c(c1)[C@H]1OCC[C@H]1[C@@H](c1cccs1)N2,.,.,.,69,.
CCCC(C)NC(=O)C1c2ccccc2Oc2ccccc21 (centres undefined),/,.,-61.3,.,.
COC(=O)/C=C/c1oc2ccccc2c1C,.,.,.,.,.
CCOc1ccc(NC(=O)c2ccco2)c([N+](=O)[O-])c1,.,.,.,54.4,.
COc1ccc(/C=N/n2cnc3c([nH]c4ccccc43)c2=O)cc1COc1ccccn1,.,.,.,.,.
CCOC(=O)CC(NS(=O)(=O)c1ccc2[nH]cc(C(=O)O)c(=O)c2c1)c1ccc(OCC)c(OC)c1 (centres undefined),.,.,.,88,.
CN(Cc1ccccc1)C(=O)COC(=O)C1CCN(S(=O)(=O)c2ccc3c(c2)OCCO3)CC1,/,/,.,.,/
CCOC(=O)C1CCN(C(C(=O)Nc2ccc3c(c2)OCCO3)c2ccccc2)CC1 (centres undefined),/,.,.,.,.
CCN1C(=O)S/C(=C\c2ccc(N3CCOCC3)cc2C)C1=O,/,.,.,65.1,.
COc1ccc2c(c1)[N+](C)(C)C(C)(C)C=C2C,.,.,.,.,.
COc1ccc(C2=NN(C)C(=NCc3ccccc3)SC2)cc1,/,.,.,53.1,.
COc1cccc(C(=O)Nc2cccc(SC)c2)c1,/,.,.,62,.
CCN(CCCNC(=O)CCc1nc(-c2ccc(C)cc2)no1)c1cccc(C)c1,/,.,.,59,.
Oc1ccc(-c2nc3ccccc3s2)cc1,.,.,.,.,.
Cc1ccccc1C(=O)N1CCN(c2ccc(NC(=O)c3ccc([N+](=O)[O-])o3)cc2)CC1,.,.,.,86,.
CCC(=O)Nc1ccc(C(=O)CSc2nnc(-c3ccc(NS(=O)(=O)CC)cc3)o2)cc1OC,.,.,.,.,.
CN(C)C(=S)SCC(=O)Nc1ccc(Cl)cc1Cl,.,.,.,61.4,.
COc1ccc(C(=O)N(C)Cc2ccccn2)cc1OC1CCN(C(C)C)CC1,.,.,.,.,.
Oc1ccc2ccccc2c1CN1CCN(C/C=C/c2ccccc2)CC1,.,.,.,185,.
N/C(=N\OC(=O)c1cccs1)c1ccc(Cl)cc1,.,.,.,60,.
CCc1nc(SCCO)c2oc3ccccc3c2n1,/,.,.,.,.
O=C(N/N=C/c1ccc(Cl)cc1Cl)c1ccc2nc[nH]c2c1,.,.,.,.,.
COc1ccc(S(=O)(=O)NCc2cccnc2)cc1C(=O)Nc1ccccc1,.,.,.,.,.
SMILES,Lipid droplet,HSP90 inh,HSF1 inh,HSF-1 act,HCV NS3 hel inh
Cc1ccc(NC(=O)CN2CCCC2)cc1Br,.,.,.,.,.
COc1ccc(-c2nc3n(n2)C(c2ccccc2)C2=C(CCCC2=O)N3)cc1OC (centres undefined),.,.,-57,.,.
CCN(/N=C/c1ccc(Cl)cc1)c1cc(=O)n(C)c(=O)[nH]1,.,.,.,.,.
CN(CC(=O)NC1CCN(Cc2ccccc2)CC1)S(=O)(=O)c1ccc(Br)s1,.,.,.,.,.
COCCn1nnnc1C(c1cccc(C#N)c1)N1CCCCCC1 (centres undefined),/,.,.,.,.
CC(=O)C1=C(S(=O)(=O)c2ccc(C)cc2)CS(=O)(=O)C1,.,.,.,.,.
CCc1cc2c(=O)n(CCCOC)c(SCC(=O)Nc3oc(C)c4c(C)n[nH]c(=O)c34)nc2s1,/,/,.,.,/
N#C/C(=C\c1c(Cl)cccc1Cl)c1nc2ccccc2[nH]1,.,.,.,.,.
CC(=O)Nc1ccc(/C=N/Nc2nc3ccccc3s2)cc1,.,.,.,67.6,.
CCOC(=O)C1(Cc2cccc(Cl)c2)CCCN(C(=O)c2ccco2)C1 (centres undefined),.,.,.,.,.
COCCCNC(=O)c1cc(OC)c(OC)c(OC)c1,.,.,.,.,.
Cc1ccc(C)c(N2CCN(CCN3CCCCC3)CC2)c1,.,.,-56.9,.,.
COc1ccccc1NC(=O)CSc1nn2c(=O)c(C)nnc2s1,.,.,.,.,.
N#CC1=C(N)NC(SCC(=O)Nc2ccccc2)=C(C#N)C12CCCCC2,.,.,.,71.2,.
CCC(C)NC(=O)c1csc2c1CCCCC2 (centres undefined),.,.,.,67,.
Cc1ccc(Nc2cc(C)nn2-c2nc(C)cc(C)n2)cc1,/,.,.,.,.
Cn1cc(C(=O)N/N=C/c2cc(Br)cs2)c2ccccc21,.,.,.,60,.
O=C(NCc1ccc(F)cc1)C1CCCN(c2nc3ccsc3c(=O)s2)C1 (centres undefined),.,.,.,.,.
Nc1ccccc1-c1nc2ccccc2s1,.,.,-71,.,.
COc1cccc(NC(=O)c2csc3c2CCCC3)c1,.,.,.,.,.
Cc1ccc(C)c(OC(=O)CN2C(=O)c3ccccc3C2=O)c1,.,.,.,.,.
C#CC(C)(CC)NC(=O)c1cc2nc(C3CC3)cc(C(F)(F)F)n2n1 (centres undefined),.,.,.,.,.
O=C(CSc1cccs1)Nc1ccc2ccccc2c1,/,.,.,57,.
O=C(Nc1ccc(Nc2ccccc2)cc1)c1cccc(F)c1,.,.,.,67,.
COc1ccc(CCNC(=O)c2cccc([N+](=O)[O-])c2)cc1OC,/,/,-87,.,/
Nc1ccc2oc(-c3ccccc3Cl)cc(=O)c2c1O,/,.,.,.,.
CN(C)C(=O)N1CCN(c2nc(-c3ccccc3)cs2)CC1,.,.,.,.,.
COc1cc2c(cc1OC)C(C(=O)NC1CC1)C1c3ccccc3CCN1C2=O (centres undefined),/,.,-61,.,.
O=C(C1=C(c2ccccc2)C(=O)c2ccccc2C1=O)c1ccccc1,/,74.1,.,81.5,.
O=C(CCn1c(=S)oc2ccccc21)NC1CCCCCC1,.,.,-71,.,.
